High-throughput results: PubChem, several laboratories
Hep lipid drop: inhibitors of hepatocyte lipid droplet formation, primary screen, imaging, high-throughput imaging, BODIPY stain; AID 1656, 2009; inhibition, % at 6.5 µM; AML12 mouse hepatocytes, oleate lipid droplets; 240,000 compounds, 0.4% hits;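 active = lipid droplet intensity inhibited by at least 50%, with more than 500 cells counted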
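System: AML12 hepatocytes (mouse). Probe or stimulus: oleic acid at 100 µM to induce lipid droplet formation. Times: overnight treatment with compound plus oleate. Detection: Image-based BODIPY and DAPI two-channel analysis. Evaluation: percent inhibition of filter-corrected integrated lipid droplet intensity per well.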
MEKK2wt PB1 HTS: modulators of MEK5 binding to wildtype MEKK2, primary screen, biochemical, multiplex bead flow cytometry, Alexa488-MEK5 | Mitogen-activated protein kinase kinase kinase 2 (Homo sapiens), Q9Y2U5 | Alexa488-MEK5 binding to MEKK2 WT; actives lie on both sides | binding response (% of control), % at 10 µM | 290,000 compounds, 1.1% hits; in the data active = binding response below about 67% or above about 130%
MEKK2 mut-MEK5: MEK5 binding signal on mutant MEKK2 PB1, primary screen, biochemical, multiplex bead flow cytometry, Alexa488-MEK5; 290,000 compounds, 0.35% hits; AID 1530, 2009; Alexa488-MEK5 binding to MEKK2 mutant; percent response, % at 10 µM; in the data active = percent response above about 24%, passing the limit was not always enough
MEKK3 PB1 HTS: modulators of MEKK3-MEK5 PB1 binding, primary screen, biochemical, wildtype MEKK3, multiplex bead flow cytometry, Alexa488-MEK5. bead-based flow cytometry, Alexa488-MEK5 binding to MEKK3; actives lie on both sides; 0 = blocked by unlabeled MEK5, 100 = vehicle. 290,000 compounds, 1.4% hits. binding response (% of control), % at 10 µM. Mitogen-activated protein kinase kinase kinase 3 (Homo sapiens), Q99759;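 active = binding response more than 3 SD above or below the average of its plate-row segment, actives on both sides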;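 note: Alexa488 bead fluorescence after subtracting the streptavidin-only scavenger bead signal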
Target sequence (Q99759 whole entry, looked up): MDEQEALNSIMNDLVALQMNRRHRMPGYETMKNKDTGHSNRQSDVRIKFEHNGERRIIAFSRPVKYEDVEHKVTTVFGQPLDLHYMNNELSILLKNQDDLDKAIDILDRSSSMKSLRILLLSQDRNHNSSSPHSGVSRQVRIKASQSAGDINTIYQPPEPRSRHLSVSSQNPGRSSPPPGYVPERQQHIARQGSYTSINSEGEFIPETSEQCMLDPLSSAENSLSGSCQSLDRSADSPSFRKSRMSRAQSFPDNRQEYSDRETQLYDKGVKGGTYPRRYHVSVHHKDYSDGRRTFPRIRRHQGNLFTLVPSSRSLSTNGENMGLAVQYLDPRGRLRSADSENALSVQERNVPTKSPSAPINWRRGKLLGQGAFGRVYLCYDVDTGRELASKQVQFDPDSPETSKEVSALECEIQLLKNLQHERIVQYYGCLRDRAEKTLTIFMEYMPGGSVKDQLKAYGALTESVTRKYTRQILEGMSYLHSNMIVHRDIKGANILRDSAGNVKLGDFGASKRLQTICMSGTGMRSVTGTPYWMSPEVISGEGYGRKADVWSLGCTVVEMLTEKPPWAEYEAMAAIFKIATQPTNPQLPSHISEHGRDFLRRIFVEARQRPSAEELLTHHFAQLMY
MEKK2wt confirm: modulators of MEK5 binding to wildtype MEKK2, confirmation, biochemical, single concentration, multiplex bead flow cytometry | AID 1892, 2009 | Alexa488-MEK5 binding to MEKK2 WT; actives lie on both sides | shares compounds with MEKK3 PB1 HTS | binding response (% of control), % at 10 µM | 5,900 compounds, 2.4% hits; in the data active = binding response below about 16% or above about 210%; inactive = in between
MEKK2mut-MEK5: mutant MEKK2 PB1-MEK5 binding signal retest – biochemical, single concentration, multiplex bead flow cytometry, confirmation; shares compounds with MEKK3 PB1 HTS; Alexa488-MEK5 binding to MEKK2 mutant; percent response, % at 10 µM; 5,900 compounds, 2% hits; AID 1893, 2009; in the data active = percent response mostly above about 71%, no sharp cut-off; inactive = mostly below about 38%;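 note: higher means compound restores mutant binding toward wildtype level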
MEKK3-MEK5 inh: MEKK3 wild-type PB1 binding to MEK5, inhibitors, confirmation, biochemical, bead multiplex flow cytometry, single concentration, wildtype. shares compounds with MEKK3 PB1 HTS. Alexa488-MEK5 binding to MEKK3; active compounds read low. binding response (% of control), % at 10 µM. 5,900 compounds, 1.8% hits;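 active = binding response below 72% of control, or above a set upper limit, though filed actives all read lower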;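 note: 100% = DMSO only wells and 0% = binding blocked by excess unlabeled MEK5; lower values mean stronger disruption of MEK5 binding to MEKK3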
* hit, by the source's call; · = not tested or not shown; [ ] = another dose, or the depositor's remark. Most compounds without a hit are left out; they make up all but 2.6% or so of the library.

SMILES	Hep lipid drop	MEKK2wt PB1 HTS	MEKK2 mut-MEK5	MEKK3 PB1 HTS	MEKK2wt confirm	MEKK2mut-MEK5	MEKK3-MEK5 inh
N=c1c(C(=O)NC2CCCCC2)cc2c(=O)n3ccccc3nc2n1CCc1ccccc1	-16.3	105.0	10.0	99.0	·	·	·
O=C(NC1CCCCC1)C(=S)N1CCOCC1	-0.9	79.0	-7.0	66.0	·	·	·
O=C1c2cc(Cl)ccc2OC2(CCNCC2)C12CC(c1ccc(Cl)cc1)=NO2 (stereo not drawn)	2.9	162.0*	20.0	115.0	133.0	15.0	103.0
COc1ccc(C(=O)C[n+]2ccc(N(C)C)cc2)cc1	2.4	120.0	29.0	135.0*	105.0	-4.0	105.0
Cc1ccc(C)c(N(CC(=O)NCc2ccc3c(c2)OCO3)C(=O)CCC(=O)Nc2ccccn2)c1	·	91.0	-8.0	82.0*[inhibitor]	102.0	4.0	104.0
O=C(C[n+]1cc(-c2ccccc2)n2c1CCC2)N1c2ccccc2Sc2ccccc21	7.0	124.0	16.0	103.0	·	·	·
COc1ccc(-n2cc(CNCC3CCOCC3)c(-c3cccc(F)c3)n2)cc1	-18.7	122.0	0.0	110.0	·	·	·
Cc1occc1C(=O)N/N=C/c1ccc(-c2ccccc2)cc1	-8.3	99.0	0.0	104.0	·	·	·
CC1CCN(CCCNC(=O)C2CCN(S(=O)(=O)N3CCCCC3)CC2)CC1	·	115.0	13.0	123.0*	103.0	0.0	102.0
COCCn1c(SCC(=O)Nc2nnc(C)s2)nnc1-c1ccoc1C	-0.1	120.0	5.0	129.0*	98.0	-5.0	100.0
Cc1cc(C(C)(C)C)ccc1OCCOCCN1CCCC1	-2.1	110.0	1.0	136.0*	108.0	-2.0	100.0
Cc1ccccc1CNC(=O)CN(c1cccc([N+](=O)[O-])c1)S(C)(=O)=O	-11.1	95.0	-2.0	101.0	·	·	·
CN(CCCNC(=O)CCC(=O)N1CCOc2ccc(Cl)cc21)Cc1ccccc1	-26.5	108.0	9.0	101.0	·	·	·
COc1ccc(C)cc1-n1nnnc1SCC1CCCO1 (stereo not drawn)	5.6	103.0	24.0*	103.0	114.0	17.0	106.0
c1ccc(CN2CCC(Nc3nc(-c4cccnc4)nc4ccccc34)CC2)cc1	25.5	144.0*	16.0	102.0	137.0	12.0	98.0
Cc1cccc(C)c1NC(=O)Cn1nnc(-c2ccc(CN3CCC(C)CC3)cc2)n1	-27.0	137.0	6.0	144.0*	99.0	4.0	98.0
COc1cc(N2CCCC2)ccc1C=O	10.6	90.0	-8.0	103.0	·	·	·
COc1ccc(S(=O)(=O)NCC(=O)O)cc1C(=O)NC1CCCCC1	-0.9	100.0	-2.0	99.0	·	·	·
Cc1csc(SCC(=O)NCCc2ccc(Cl)cc2Cl)n1	-9.4	95.0	-1.0	69.0*[inhibitor]	100.0	2.0	101.0
O=c1oc(Nc2cccc(Cl)c2)nc2ccccc12	2.8	102.0	2.0	103.0	·	·	·
COc1ccc(CNC(=O)C2CCN(C(=O)Cc3ccccc3)CC2)cc1	15.5	99.0	0.0	101.0	·	·	·
Cc1ccc(-c2csc(NC(=O)C[n+]3cc(-c4ccccc4)n4c3CCC4)n2)cc1	-4.9	167.0*	36.0	96.0	159.0	29.0	106.0
NC(=O)CN1CCCN(S(=O)(=O)c2ccc(Br)cc2)CC1	·	3.0*[inhibitor]	-24.0	2.0*[inhibitor]	100.0	-4.0	98.0
O=C(O)/C=C/C(=O)Nc1ccc(Oc2ccc(NC(=O)/C=C/C(=O)O)cc2)cc1	-3.3	106.0	1.0	150.0*	87.0	-9.0	87.0
CCC1CCCCN1Cc1c(O)ccc2c(=O)c(-c3ccccc3)coc12 (stereo not drawn)	-1.5	111.0	8.0	107.0	·	·	·
SMILES	Hep lipid drop	MEKK2wt PB1 HTS	MEKK2 mut-MEK5	MEKK3 PB1 HTS	MEKK2wt confirm	MEKK2mut-MEK5	MEKK3-MEK5 inh
CCC(C)c1ccc(OCC(=O)Nc2ccc3[nH]c(=O)[nH]c3c2)cc1 (stereo not drawn)	15.0	111.0	1.0	198.0*	106.0	5.0	105.0
Cc1oc(-c2ccc(Cl)cc2)cc1C(=O)NC1CCN(Cc2ccccc2)CC1	5.3	175.0*	50.0	107.0	173.0	47.0	108.0
Cc1ccc(S(=O)(=O)N2C=CC(C(F)(F)F)=NCC2)cc1	5.7	1.0*[inhibitor]	-21.0	1.0*[inhibitor]	97.0	-6.0	97.0
CCN(CC)CCCN(C(=O)c1ccccc1C)c1nc(-c2ccc(OC)cc2)cs1	-15.7	145.0*	20.0	107.0	142.0	24.0	109.0
CCNc1ccc(C(=O)OCC(=O)NC(=O)NCC(C)C)cc1[N+](=O)[O-]	4.9	98.0	5.0	99.0	·	·	·
COc1ccc(OC)c(-n2c(=O)c3ccccc3c3ccccc3c2=O)c1	-2.2	99.0	0.0	72.0*[inhibitor]	98.0	1.0	98.0
OC(COC(c1ccc(Cl)cc1)c1ccc(Cl)cc1)CN1CCCC1 (stereo not drawn)	-0.2	140.0*	14.0	105.0	126.0	20.0	102.0
OCCN1CCN(CCCN2c3ccccc3Sc3ccc(C(F)(F)F)cc32)CC1	-39.3	175.0*	19.0	114.0	132.0	17.0	108.0
COc1ccc(Nc2nc(-c3cccc([N+](=O)[O-])c3)nc3ccccc23)cc1	2.6	141.0*	3.0	126.0	107.0	-1.0	102.0
O=C(Cn1c(=O)n(CC2CCCO2)c(=O)c2ccccc21)c1ccc(Cl)c(Cl)c1 (stereo not drawn)	5.5	99.0	0.0	101.0	·	·	·
COc1ccc(C(=O)c2c[nH]cc2-c2ccccc2)cc1	-3.1	103.0	3.0	105.0	·	·	·
CCOC(=O)C1CCCN(C(=O)CCc2nnc(-c3ccc(C(C)=O)s3)o2)C1 (stereo not drawn)	-2.5	96.0	2.0	100.0	·	·	·
CC(NC(=O)c1cccs1)C(S)c1ccccc1 (stereo not drawn)	-28.1	95.0	-2.0	98.0	·	·	·
